# The source made the active and inactive calls. No cut-off for these calls is given here.
# Columns and labels:
# A549 [1] = assay: Effect on glutathione S-transferase expression in human A549 cells assessed as transcript level at 24 nM after 24 hrs by RT-qPCR analysis relative to untreated control; type: functional; settings: in the assay text read “24 µM” for “24 nM”
# Method in brief: (§1)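 A549 cells are seeded at 2.5 × 10^5 per 25-cm2 well. At 40–45% confluence they are treated for 24 h with 166 or 662 μM, 158 or 315 μM, or 5 or 24 μM compound; controls receive <5% DMSO. Total RNA is DNase-treated and qRT-PCR is run in quadruplicate. Values are normalized to GAPDH and given as % of untreated control.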
# Plasmodium falciparum [2] = assay: Downregulation of DNA-directed RNA polymerase 2 mRNA level in Plasmodium falciparum 3D7 trophozoites at 126 nM by RT-qPCR analysis relative to untreated control; type: functional
# Method in brief: (§2)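 P. falciparum 3D7 trophozoites are exposed to 126 nM compound for 12, 15 or 18 h, then harvested by saponin lysis at 37°C. RNA is extracted and reverse-transcribed, and transcripts are quantified by real-time PCR in quadruplicate. Analysis uses ΔΔCT with 18S rRNA as reference (LDH also checked), expressed as % of untreated control.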
# Plasmodium falciparum [3] = assay: Upregulation of glutathione S-transferase mRNA level in Plasmodium falciparum 3D7 trophozoites at 126 nM after 12 hrs by RT-qPCR analysis relative to untreated control; type: functional, organism-based
# Method in brief: (§3)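 Synchronized 3D7 trophozoites in RPMI/Albumax culture at 37°C under 3% O2, 3% CO2 were exposed 12, 15 or 18 h, then harvested by 0.02% saponin lysis. RNA was reverse-transcribed and analyzed by real-time PCR in quadruplicate. Quantification used ΔΔCT with 18S rRNA reference (LDH also checked), expressed as % of untreated control.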
# Plasmodium falciparum [4] = assay: Upregulation of thioredoxin reductase mRNA level in Plasmodium falciparum 3D7 trophozoites at 126 nM after 12 hrs by RT-qPCR analysis relative to untreated control; type: functional, organism-based; method in brief: as §3
# A549 [5] = assay: Inhibition of glutathione peroxidase in human A549 cells assessed as enzyme activity at 5 µM after 24 hrs relative to untreated control; design: scale not given: the % may be the effect or the level left
# Plasmodium falciparum [6] = assay: Upregulation of glutathione synthetase mRNA level in Plasmodium falciparum 3D7 trophozoites at 126 nM after 12 hrs by RT-qPCR analysis relative to untreated control; type: functional; method in brief: as §3
# Plasmodium falciparum [7] = assay: Downregulation of gamma-glutamylcysteine synthetase mRNA level in Plasmodium falciparum 3D7 trophozoites at 126 nM after 15 hrs by RT-qPCR analysis relative to untreated control; type: functional; method in brief: as §2
# Plasmodium berghei = assay: Antimalarial activity against Plasmodium berghei infected in mouse assessed as reduction in parasite load at 10 mg/kg for 4 days treated postinfection measured on day 7; type: functional; design: scale not given: the % may be the effect or the level left
# Method in brief: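 Murine Plasmodium berghei infection model. Compound given subcutaneously at 10 mg/kg for 4 days after infection, 13 treated mice and 13 controls. Parasitemia is compared with untreated controls, with significance by Fisher's exact test.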
# Plasmodium falciparum [8] = assay: Downregulation of glutathione reductase mRNA level in Plasmodium falciparum 3D7 trophozoites at 126 nM after 18 hrs by RT-qPCR analysis relative to untreated control; type: functional; method in brief: as §2
# Plasmodium falciparum [9] = assay: Antiplasmodial activity against chloroquine-sensitive Plasmodium falciparum 3D7 assessed as inhibition of ring stage parasite growth at 526 nM after 24 hrs by [3H]hypoxanthine incorporation assay; type: functional; settings: read-out: GI
# Method in brief: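 P. falciparum 3D7 is synchronized with sorbitol. […] Cells are washed four times, then labelled with [3H]hypoxanthine for 24 h. Growth is given as % of untreated control for each stage, in triplicate.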
# [10] = biological target: T1, Glutathione reductase, mitochondrial (Homo sapiens) (UniProt P00390); assay: Inhibition of glutathione reductase in human A549 cells assessed as enzyme activity at 662 µM after 24 hrs relative to untreated control; design: scale not given: the % may be the effect or the level left
# T1 sequence (whole entry): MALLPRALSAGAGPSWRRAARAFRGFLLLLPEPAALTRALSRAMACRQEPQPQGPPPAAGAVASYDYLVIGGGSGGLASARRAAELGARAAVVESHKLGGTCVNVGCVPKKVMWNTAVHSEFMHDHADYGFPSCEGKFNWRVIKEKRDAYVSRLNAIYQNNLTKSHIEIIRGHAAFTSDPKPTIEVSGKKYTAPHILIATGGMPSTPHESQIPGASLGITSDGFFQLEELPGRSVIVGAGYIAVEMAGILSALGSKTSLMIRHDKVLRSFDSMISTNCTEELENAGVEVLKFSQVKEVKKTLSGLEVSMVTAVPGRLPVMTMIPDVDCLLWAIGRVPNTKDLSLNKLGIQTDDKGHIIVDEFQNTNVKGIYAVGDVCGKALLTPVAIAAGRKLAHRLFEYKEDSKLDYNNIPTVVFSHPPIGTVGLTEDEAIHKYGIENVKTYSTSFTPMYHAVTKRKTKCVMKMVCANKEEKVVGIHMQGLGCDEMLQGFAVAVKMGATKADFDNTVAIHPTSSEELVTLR
# A549 [11] = assay: Effect on glutathione reductase expression in human A549 cells assessed as transcript level at 662 nM after 24 hrs by RT-qPCR analysis relative to untreated control; type: functional; settings: in the assay text read “662 µM” for “662 nM”; method in brief: as §1
# A549 [12] = assay: Effect on glutathione S-transferase expression in human A549 cells assessed as transcript level at 662 nM after 24 hrs by RT-qPCR analysis relative to untreated control; type: functional; settings: in the assay text read “662 µM” for “662 nM”; method in brief: as §1
# A549 [13] = assay: Effect on glutathione reductase expression in human A549 cells assessed as transcript level at 166 nM after 24 hrs by RT-qPCR analysis relative to untreated control; type: functional; settings: in the assay text read “166 µM” for “166 nM”; method in brief: as §1
# Thioredoxin reductase = Thioredoxin reductase (Homo sapiens, UniProt Q16881+Q9NNW7+Q86VQ6); assay: Inhibition of thioredoxin reductase in human A549 cells assessed as enzyme activity at 166 µM after 24 hrs by DTNB assay relative to untreated control; design: scale not given: the % may be the effect or the level left
# Plasmodium falciparum [14] = assay: Antiplasmodial activity against chloroquine-resistant Plasmodium falciparum K1 in presence of mefloquine; type: functional
# A549 [15] = assay: Effect on glutathione peroxidase expression in human A549 cells assessed as transcript level at 158 nM after 24 hrs by RT-qPCR analysis relative to untreated control; type: functional; settings: in the assay text read “158 µM” for “158 nM”; method in brief: as §1
# A549 [16] = assay: Effect on glutathione reductase expression in human A549 cells assessed as transcript level at 315 nM after 24 hrs by RT-qPCR analysis relative to untreated control; type: functional; settings: in the assay text read “315 µM” for “315 nM”; method in brief: as §1
# A549 [17] = assay: Inhibition of glutathione S-transferase in human A549 cells assessed as enzyme activity at 315 µM after 24 hrs relative to untreated control; design: scale not given: the % may be the effect or the level left
# A549 [18] = assay: Effect on thioredoxin reductase expression in human A549 cells assessed as transcript level at 315 nM after 24 hrs by RT-qPCR analysis relative to untreated control; type: functional; settings: in the assay text read “315 µM” for “315 nM”; method in brief: as §1
smiles,measurement,setting,value
O=c1oc2c(O)c(O)c(O)c3c(=O)oc4c(O)c(O)c(O)c1c4c23 [CORULEOELLAGIC ACID],Activity,A549 [1],84%
same,Activity,Plasmodium falciparum [2],42%
same,Activity,Plasmodium falciparum [3],inactive
same,Activity,Plasmodium falciparum [4],inactive
same,Activity,A549 [5],85%
same,Activity,Plasmodium falciparum [6],128%
same,Activity,Plasmodium falciparum [7],25%
same,Activity,Plasmodium berghei,30%
same,Activity,Plasmodium falciparum [8],62%
same,inhibition of growth at 0.526 µM,Plasmodium falciparum [9],38%
O=c1oc2c(O)c(O)cc3c(=O)oc4c(O)c(O)cc1c4c23 [ELLAGIC ACID],Activity,[10],85%
same,Activity,A549 [11],125%
same,Activity,A549 [12],131%
same,Activity,A549 [13],152%
same,Activity,Thioredoxin reductase,82%
same,FIC50,Plasmodium falciparum [14],1
O=c1oc2c(O)c(O)c(O)c3c(=O)oc4c(O)c(O)cc1c4c23 [FLAVELLAGIC ACID],Activity,A549 [15],107%
same,Activity,A549 [16],70%
same,Activity,A549 [17],121%
same,Activity,A549 [18],61%

# From ChEMBL document CHEMBL1687720 (Antimicrob Agents Chemother, 2009)
